Data: ChEMBL document CHEMBL4011638, “Semisynthetic Flavone-Derived Antimicrobials with Therapeutic Potential against Methicillin-Resistant Staphylococcus aureus (MRSA)” (J Med Chem, 2017)
≈ marks a conversion by molar mass, not a printed value. Calls of active or inactive are those of the source. The rule behind the calls is not given here.

Tests used:
Staphylococcus aureus [1] = experiment: Antibacterial activity against Staphylococcus aureus DM4001R after 24 hrs by broth microdilution method; format: functional
Outline: (§1)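 Broth microdilution per CLSI in cation-adjusted Mueller−Hinton broth, in tubes. Compounds dissolved in H2O or DMF, then diluted in PBS to 1000 μg/mL stocks. Serial 2-fold dilutions were made, with final DMF 2.5%. Organisms were grown on TSA at 35 °C for 20 h and adjusted to ~5× 10^5 CFU/mL. Tubes were incubated at 35 °C for 24 h. MIC was the lowest concentration with no visible growth versus control. Biological replicates.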

Staphylococcus aureus [2] = experiment: Antibacterial activity against methicillin-sensitive Staphylococcus aureus DM4299 after 24 hrs by broth microdilution method; format: functional; conditions: DM4299, 24 h; outline: as §1
Staphylococcus aureus [3] = experiment: Antibacterial activity against Staphylococcus aureus ATCC 29213 infected in C57BL6 mouse keratitis model assessed as log reduction in bacterial burden at 0.5 % administered 4 times daily at 2 hrs interval for 1 day; format: functional
Outline: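 C57BL6 mice, 6–8 weeks, 20–30 g, four per group, anesthetized with ketamine/xylazine. Right cornea scratched (three 1 mm cuts), 10 μL of 6×10^8 CFU/mL S. aureus ATCC 29213 in PBS applied topically. From day 1, 0.5% drug in PBS (12 mM, pH 7.2) given 4 times at 2 h intervals. Corneas homogenized in 0.9% NaCl/0.25% BSA, diluted, plated in duplicate on TSA, 48 h at 35 °C.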

Staphylococcus aureus [4] = experiment: Bactericidal activity against methicillin-resistant Staphylococcus aureus DM21455 assessed as log reduction in bacterial count at 4 times MIC up to 30 mins by time kill assay; format: functional
Outline: (§2)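 Time-kill. Starting inoculum 10^5−10^6 CFU/mL, exposed to 0.5×, 1×, 2× and 4× MIC at 35 °C. Colonies were counted after 24 h at 35 °C and CFU/mL calculated. Biological replicates.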

Staphylococcus aureus [5] = experiment: Bactericidal activity against methicillin-resistant Staphylococcus aureus DM9808R assessed as log reduction in bacterial count up to 4 hrs by time kill assay; format: functional; outline: as §2
[6] = Cytotoxicity in human Corneal fibroblasts assessed as LDH release at 100 uM after 24 hrs; format: cell-based; conditions: corneal fibroblast
Outline: (§3)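 Human corneal fibroblasts are exposed to test samples for 24 h, and cytotoxicity is read as LDH leakage into the medium. Biological replicates.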

Lipid bilayer = experiment: Membrane permeabilization activity in DOPE/DOPG large unilamellar liposomes assessed as leakage of calcein at 1:8 compound to lipid ratio by fluorescence assay
Outline: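 Calcein-loaded 100 nm LUVs of DOPE/DOPG (3:1, w/w), made by film hydration in 80 mM calcein, 100 mM NaCl, 50 mM HEPES, 0.3 mM EDTA, pH 7.4. Liposomes 50 μM, 0.5% DMF, room temperature. Read at ex 490/em 520 nm every 2 min for 30 cycles. % leakage normalized to 0.1% Triton X-100 (100%) and 0.5% DMF (0%). Biological replicates.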

[7] = Ratio of HC50 for New Zealand white rabbit RBC to MIC for methicillin-sensitive Staphylococcus aureus DM4583R
Outline: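 HC50 measured on fresh New Zealand white rabbit RBCs, washed three times in PBS, at 4% v/v final. Cells were incubated with 2-fold serial dilutions (DMF final 0.5%) at 37 °C for 1 h, then centrifuged. Supernatant absorbance was read at 576 nm, with PBS as 0% and 2% Triton X-100 as 100% lysis. HC50 is the concentration lysing 50% of cells, divided by MIC from broth microdilution.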

Staphylococcus aureus [8] = experiment: Antibacterial activity against methicillin-sensitive Staphylococcus aureus ATCC 29213 after 24 hrs by broth microdilution method; format: functional; conditions: ATCC 29213, 24 h; outline: as §1
[9] = Cytotoxicity in human Corneal fibroblasts assessed as LDH release at 10 uM after 24 hrs; format: cell-based; conditions: corneal fibroblast; outline: as §3
Staphylococcus aureus [10] = experiment: Bactericidal activity against methicillin-resistant Staphylococcus aureus DM21455 up to 4 hrs by time kill assay; format: functional; outline: as §2
Staphylococcus aureus [11] = experiment: Antibacterial activity against methicillin-resistant Staphylococcus aureus ATCC 43300 after 24 hrs by broth microdilution method; format: functional; conditions: ATCC 43300, 24 h; outline: as §1

COC(=O)[C@H](CCCNC(=N)N)NC(=O)COc1cc(O)c2c(=O)c(OCC(=O)N[C@@H](CCCNC(=N)N)C(=O)OC)c(-c3ccc(OC)cc3)oc2c1CC=C(C)C
MIC (Staphylococcus aureus [1]): 1.9 µM (≈ 1.57 µg/mL)
MIC (Staphylococcus aureus [2]): 3.13 µg/mL (≈ 3.79 µM)
Activity (Staphylococcus aureus [3]): Active
Activity (Staphylococcus aureus [4]): 3 deltalog10CFU/ml
Activity (Staphylococcus aureus [5]): Active
Activity [6]: 23.9%
Activity (Lipid bilayer): 53.5%
Ratio [7]: > 511
MIC (Staphylococcus aureus [8]): 3.13 µg/mL (≈ 3.79 µM)
Activity [9]: -1.52%
Activity (Staphylococcus aureus [10]): Dose-dependent effect
MIC (Staphylococcus aureus [11]): 1.56 µg/mL (≈ 1.89 µM)
